# Test results: ChEMBL document CHEMBL1137710, “Synthesis and in vitro antitumor activity of new quinoxaline derivatives” (2009)
# Assays:
# Format in all cases: functional
# MCF7 = assay: Anticancer activity against human MCF7 cells assessed as cell growth at 100 uM after 48 hrs by sulforhodamine B assay; settings: MCF7, 48 h, read-out: Activity
# SF-268 = assay: Anticancer activity against human SF268 cells assessed as cell growth at 100 uM after 48 hrs by sulforhodamine B assay; settings: SF-268, 48 h, read-out: Activity
# [1] = Growth inhibition of human […] cells after 48 hrs by sulforhodamine B assay
# Summary of the method: (§1)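 NCI 60-human-tumor-cell-line panel, with compounds tested over a 5-log dose range. Values are taken from dose-response curves as log10 molar concentrations: GI50 is 50% net growth inhibition, TGI is total growth inhibition, and LC50 is 50% net cell death.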
# SR = assay: Growth inhibition of human SR cells after 48 hrs by sulforhodamine B assay
# Summary of the method: (§2)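 Run in the NCI 60-human-tumour-cell-line panel, tested over a 5-log dose range. Dose–response curves gave three values per cell line, each as a log10 molar concentration: GI50 (50% inhibition of net cell growth), TGI (total inhibition of net growth) and LC50 (50% net cell death). The mean graph midpoint is the arithmetic mean over all lines, with insensitive lines entered at the highest concentration tested.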
# A549 = assay: Growth inhibition of human A549 cells after 48 hrs by sulforhodamine B assay; settings: A549, 48 h; summary of the method: as §1
# NCI-H23 = assay: Growth inhibition of human NCI-H23 cells after 48 hrs by sulforhodamine B assay; settings: NCI-H23, 48 h; summary of the method: as §1
# NCI-H460 = assay: Growth inhibition of human NCI-H460 cells after 48 hrs by sulforhodamine B assay; settings: NCI-H460, 48 h; summary of the method: as §1
# COLO 205 = assay: Growth inhibition of human COLO205 cells after 48 hrs by sulforhodamine B assay; settings: COLO 205, 48 h; summary of the method: as §1
# HCT-116 = assay: Growth inhibition of human HCT116 cells after 48 hrs by sulforhodamine B assay; settings: HCT-116, 48 h; summary of the method: as §1
# KM12 = assay: Growth inhibition of human KM12 cells after 48 hrs by sulforhodamine B assay; settings: KM12, 48 h; summary of the method: as §1
# SW-620 = assay: Growth inhibition of human SW620 cells after 48 hrs by sulforhodamine B assay; settings: SW-620, 48 h; summary of the method: as §2
# SF-295 = assay: Growth inhibition of human SF295 cells after 48 hrs by sulforhodamine B assay; settings: SF-295, 48 h; summary of the method: as §1
# SNB-19 = assay: Growth inhibition of human SNB19 cells after 48 hrs by sulforhodamine B assay; settings: SNB-19, 48 h; summary of the method: as §2
# U-251 = assay: Growth inhibition of human U251 cells after 48 hrs by sulforhodamine B assay; settings: U-251, 48 h; summary of the method: as §2
# LOX IMVI = assay: Growth inhibition of human LOXIMVI cells after 48 hrs by sulforhodamine B assay; summary of the method: as §1
# M14 = assay: Growth inhibition of human M14 cells after 48 hrs by sulforhodamine B assay; settings: M14, 48 h; summary of the method: as §1
# OVCAR-5 = assay: Growth inhibition of human OVCAR5 cells after 48 hrs by sulforhodamine B assay; settings: OVCAR-5, 48 h; summary of the method: as §1
# OVCAR-8 = assay: Growth inhibition of human OVCAR8 cells after 48 hrs by sulforhodamine B assay; settings: OVCAR-8, 48 h; summary of the method: as §1
# SK-OV-3 = assay: Growth inhibition of human SKOV3 cells after 48 hrs by sulforhodamine B assay; settings: SK-OV-3, 48 h; summary of the method: as §1
# 786-0 = assay: Growth inhibition of human 786-0 cells after 48 hrs by sulforhodamine B assay; settings: 786-0, 48 h; summary of the method: as §1
# CAKI-1 = assay: Growth inhibition of human Caki1 cells after 48 hrs by sulforhodamine B assay; settings: CAKI-1, 48 h; summary of the method: as §1
# RXF 393 = assay: Growth inhibition of human RXF393 cells after 48 hrs by sulforhodamine B assay; settings: RXF 393, 48 h; summary of the method: as §1
# TK-10 = assay: Growth inhibition of human TK10 cells after 48 hrs by sulforhodamine B assay; settings: TK-10, 48 h; summary of the method: as §2
# PC-3 = assay: Growth inhibition of human PC3 cells after 48 hrs by sulforhodamine B assay; settings: PC-3, 48 h; summary of the method: as §1
# DU-145 = assay: Growth inhibition of human DU145 cells after 48 hrs by sulforhodamine B assay; settings: DU-145, 48 h; summary of the method: as §1
# NCI/ADR-RES = assay: Growth inhibition of human NCI/ADR-RES cells after 48 hrs by sulforhodamine B assay; summary of the method: as §1
# MDA-MB-231 = assay: Growth inhibition of human MDA-MB-231 cells after 48 hrs by sulforhodamine B assay; settings: MDA-MB-231, 48 h; summary of the method: as §1
# [2] = Growth inhibition of human Hs 578T cells after 48 hrs by sulforhodamine B assay; summary of the method: as §1
# MDA-MB-435 = assay: Growth inhibition of human MDA-MB-435 cells after 48 hrs by sulforhodamine B assay; settings: MDA-MB-435, 48 h; summary of the method: as §1
# [3] = read-out: pLC50 (the source's name) (converted)
structure (smiles),measurement,setting,value
COc1cc(OC)cc(Oc2nc3cc(N)cc(N)c3nc2-c2ccccc2)c1,growth at 100 µM,MCF7,0%
same,growth at 100 µM,SF-268,1%
same,GI50,[1],2.88 µM
same,TGI,[1]; read-out: pTGI (converted),8.51 µM
same,GI50,SR,1.86 µM
same,TGI,SR; read-out: pTGI (converted),28.8 µM
same,GI50,A549,2.88 µM
same,TGI,A549; read-out: pTGI (converted),13.2 µM
same,GI50,NCI-H23,1.7 µM
same,TGI,NCI-H23; read-out: pTGI (converted),12.6 µM
same,GI50,NCI-H460,2.95 µM
same,TGI,NCI-H460; read-out: pTGI (converted),12.6 µM
same,GI50,COLO 205,10.7 µM
same,TGI,COLO 205; read-out: pTGI (converted),22.4 µM
same,GI50,HCT-116,2.34 µM
same,TGI,HCT-116; read-out: pTGI (converted),10 µM
same,GI50,KM12,1.02 µM
same,TGI,KM12; read-out: pTGI (converted),6.03 µM
same,GI50,SW-620,2.24 µM
same,CC50,SW-620; [3],31.6 µM
same,TGI,SW-620; read-out: pTGI (converted),10.2 µM
same,GI50,SF-295,2.19 µM
same,TGI,SF-295; read-out: pTGI (converted),8.51 µM
same,GI50,SNB-19,2.51 µM
same,TGI,SNB-19; read-out: pTGI (converted),12.6 µM
same,GI50,U-251,2.63 µM
same,TGI,U-251; read-out: pTGI (converted),10.7 µM
same,GI50,LOX IMVI,2.95 µM
same,TGI,LOX IMVI; read-out: pTGI (converted),12.9 µM
same,GI50,M14,1.58 µM
same,CC50,M14; [3],28.8 µM
same,TGI,M14; read-out: pTGI (converted),7.76 µM
same,GI50,OVCAR-5,3.24 µM
same,CC50,OVCAR-5; [3],40.7 µM
same,TGI,OVCAR-5; read-out: pTGI (converted),16.2 µM
same,GI50,OVCAR-8,2.88 µM
same,CC50,OVCAR-8; [3],50.1 µM
same,TGI,OVCAR-8; read-out: pTGI (converted),16.2 µM
same,GI50,SK-OV-3,3.47 µM
same,CC50,SK-OV-3; [3],69.2 µM
same,TGI,SK-OV-3; read-out: pTGI (converted),16.2 µM
same,GI50,786-0,15.1 µM
same,CC50,786-0; [3],> 100 µM
same,TGI,786-0; read-out: pTGI (converted),41.7 µM
same,GI50,CAKI-1,16.2 µM
same,CC50,CAKI-1; [3],79.4 µM
same,TGI,CAKI-1; read-out: pTGI (converted),36.3 µM
same,GI50,RXF 393,5.37 µM
same,CC50,RXF 393; [3],44.7 µM
same,TGI,RXF 393; read-out: pTGI (converted),18.2 µM
same,GI50,TK-10,28.2 µM
same,CC50,TK-10; [3],> 100 µM
same,TGI,TK-10; read-out: pTGI (converted),57.5 µM
same,GI50,PC-3,10.2 µM
same,CC50,PC-3; [3],72.4 µM
same,TGI,PC-3; read-out: pTGI (converted),27.5 µM
same,GI50,DU-145,21.9 µM
same,CC50,DU-145; [3],> 100 µM
same,TGI,DU-145; read-out: pTGI (converted),57.5 µM
same,GI50,NCI/ADR-RES,1.12 µM
same,CC50,NCI/ADR-RES; [3],18.2 µM
same,TGI,NCI/ADR-RES; read-out: pTGI (converted),3.89 µM
same,GI50,MDA-MB-231,3.98 µM
same,CC50,MDA-MB-231; [3],87.1 µM
same,TGI,MDA-MB-231; read-out: pTGI (converted),21.9 µM
same,GI50,[2],1.32 µM
same,CC50,[2]; [3],25.7 µM
same,TGI,[2]; read-out: pTGI (converted),4.17 µM
same,GI50,MDA-MB-435,0.389 µM
same,CC50,MDA-MB-435; [3],5.01 µM
same,TGI,MDA-MB-435; read-out: pTGI (converted),1.82 µM
